For seven compounds, MIC and Activity results are on record in ChEMBL document CHEMBL4425087, “Antibacterial Azaphilones from an Endophytic Fungus, Colletotrichum sp. BS4” (2016).

One assay concerns Bacillus subtilis. Kind of assay: Antibacterial activity against Bacillus subtilis DSM 1088 incubated for 24 hrs by disk diffusion method. The assay is classed as functional. A digest of the protocol: (§1)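 Standard control strains from the DSMZ collection (Braunschweig): E. coli and B. subtilis as common environmental strains, and S. aureus and P. aeruginosa as human pathogenic clinical strains. Run by the authors' previously described procedure.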

The subject of the next assay is Escherichia coli. The assay is described as follows: Antibacterial activity against Escherichia coli DSM 1116 incubated for 24 hrs by disk diffusion method. The format is functional. A digest of the protocol: as §1
A general note: In agar diffusion tests the substance spreads into inoculated agar from a disc or well.

A further assay deals with Staphylococcus aureus. Kind of assay: Antibacterial activity against Staphylococcus aureus DSM 799 incubated for 24 hrs by disk diffusion method. The format is functional. A digest of the protocol:
as §1

Another assay relates to Pseudomonas aeruginosa. The assay is described as follows: Antibacterial activity against Pseudomonas aeruginosa DSM 22644 incubated for 24 hrs by disk diffusion method. The format is functional. A digest of the protocol: as §1
A further assay relates to Bacillus spizizenii. Kind of assay: Antibacterial activity against Bacillus subtilis ATCC 6633 by disk diffusion method. The assay is classed as functional.
The test system of the next assay is Brevibacillus brevis. Kind of assay: Antibacterial activity against Bacillus brevis by disk diffusion method. The assay is classed as functional.
The subject of assay [1] is THP-1. The assay is described as follows: Cytotoxicity against human THP1 cells assessed as reduction in cell survival by measuring inhibition of intracellular ATP level at 0.01 to 100 uM after 48 hrs by ATPlite assay. The assay is classed as functional, cell-based. A digest of the protocol: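 THP-1 human acute monocytic leukemia cells, in vitro. ATPlite luminescence measures depletion of cytoplasmic ATP.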
In general terms: Cellular ATP, detected with luciferase, serves as a proxy for viable cell number.

In assay [2] the test system is THP-1. Kind of assay: Cytotoxicity against human THP1 cells assessed as reduction in cell survival by measuring inhibition of mitochondrial metabolic activity at 0.01 to 100 uM after 48 hrs by resazurin assay. The format is functional, cell-based. A digest of the protocol: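 Human acute monocytic leukemia THP-1 cells, in vitro. Resazurin-based read-out measures inhibition of mitochondrial metabolic activity.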
(In general: Resazurin is reduced to fluorescent resorufin, in cell work by metabolically active cells.)

Values after ≈ are worked out from the molar mass of the structure shown. Active and inactive are the calls of the source. The rule behind the calls is not given here. Bounds are passed on as bounds.

In the case of GENTAMICIN, the MIC with Bacillus subtilis, with Escherichia coli, against Staphylococcus aureus and with Pseudomonas aeruginosa was 1 µg/mL throughout.
For `CCCCCCCCCCCCCCCCCC[C@H](C)C(=O)C1=C2C3=COC(C)=CC3=CC(=O)[C@]2(C)OC1=O`, the MIC against Bacillus spizizenii and against Brevibacillus brevis was 5 µg/mL (≈ 9.28 µM) each time.
As to `CC[C@H](C)C1=C2C(=O)O[C@@]3(C)C(=O)C=C4C=C(C)O[C@@H](O1)[C@@]4(O)[C@@]23O`, the MIC (commonly the lowest concentration found to suppress growth) is 0.1 µg/mL (≈ 0.287 µM) against Bacillus subtilis (DSM 1088, 24 h); 1 µg/mL (≈ 2.87 µM) in the assay on Escherichia coli (DSM 1116, 24 h); over 10 µg/mL with Staphylococcus aureus (DSM 799, 24 h); over 10 µg/mL against Pseudomonas aeruginosa (DSM 22644, 24 h). Further, the result with THP-1 [1] and in the assay with THP-1 [2] was inactive.
Turning to `CN[C@@H]1[C@H](O[C@H]2[C@H](O[C@H]3[C@H](O)[C@@H](O)[C@H](N=C(N)N)[C@@H](O)[C@@H]3N=C(N)N)O[C@@H](C)[C@]2(O)C=O)O[C@@H](CO)[C@H](O)[C@H]1O` [STREPTOMYCIN], the MIC stood at 5 µg/mL (≈ 8.6 µM) in the assay with Bacillus subtilis (DSM 1088, 24 h); 1 µg/mL (≈ 1.72 µM) in the assay with Escherichia coli (DSM 1116, 24 h); 5 µg/mL (≈ 8.6 µM) against Staphylococcus aureus (DSM 799, 24 h); 10 µg/mL (≈ 17.2 µM) with Pseudomonas aeruginosa (DSM 22644, 24 h).
Take `CC[C@H](C)C(=O)[C@H]1C(=O)O[C@@]2(C)C(=O)C=C3C=C(C)OC[C@H]3[C@H]12`: the minimum inhibitory concentration (MIC) against Bacillus subtilis (DSM 1088, 24 h) was over 10 µg/mL; in the assay on Escherichia coli (DSM 1116, 24 h) it was 5 µg/mL (≈ 15.7 µM); in the assay with Staphylococcus aureus (DSM 799, 24 h), over 10 µg/mL; in the assay on Pseudomonas aeruginosa (DSM 22644, 24 h), over 10 µg/mL. Also, the result in the assay on THP-1 [1] and in the assay on THP-1 [2] was inactive.
Turning to `CC[C@H](C)C(=O)[C@H]1C(=O)O[C@@]2(C)C(=O)C=C3C=C(C)OC=C3[C@H]12` [CHERMESINONE B], the MIC against Bacillus subtilis (DSM 1088, 24 h) is over 10 µg/mL; against Escherichia coli (DSM 1116, 24 h) it was over 10 µg/mL; in the assay on Staphylococcus aureus (DSM 799, 24 h), over 10 µg/mL; with Pseudomonas aeruginosa (DSM 22644, 24 h), over 10 µg/mL. For the same compound, the outcome with THP-1 [1] and in the assay with THP-1 [2] was inactive.
For the compound `CC[C@H](C)C(=O)[C@@H]1C(=O)O[C@@]2(C)C(=O)C=C3C=C(C)OC=C3[C@@H]12`, the MIC in the assay on Bacillus subtilis (DSM 1088, 24 h) was over 10 µg/mL; in the assay on Escherichia coli (DSM 1116, 24 h) it was over 10 µg/mL; with Staphylococcus aureus (DSM 799, 24 h), 5 µg/mL (≈ 15.8 µM); with Pseudomonas aeruginosa (DSM 22644, 24 h) it was over 10 µg/mL. For the same compound, the result with THP-1 [1] and in the assay on THP-1 [2] was inactive.
